Source: PubChem BioAssay AID504654 (Molecular Libraries Program, Specialized Chemistry Center, …, 2011)
Calls of active or inactive are those of the source.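 Rule for the calls: active = IC50 of at least 20 µM; inactive = IC50 below 20 µM.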

biological target: HeLa ODD-luciferase turnover, degradation rate luminescence; assay: inhibitors of ODD-luciferase turnover, p97-independent, SAR follow-up, counter-screen for p97 inhibitor project, cell-based, HeLa, luminescence (AID 504654)
Summary of the method: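 Assay system: Human HeLa line with stable ODD-luciferase reporter | Detection: Luminescence after luciferin substrate addition | Read-out: IC50 from Langmuir fit of percent remaining degradation rate | Reagent: MG132 4 µM proteasome block before chase, then washed out | Times: 1 h MG132 block, 70/90/120/150 min chase | Control set: DMSO wells as reference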

| IC50 | SMILES |
| --- | --- |
| inactive | Fc1cccc(CNc2nc(NCc3ccccc3)c3ccccc3n2)c1 |
| inactive | FC(F)(F)c1ccc(CNc2nc(NCc3ccccc3)c3ccccc3n2)cc1 |
| inactive | Brc1cccc(CNc2nc(NCc3ccccc3)c3ccccc3n2)c1 |
| inactive | COc1cccc2c(NCc3ccccc3)nc(NCc3cccs3)nc12 |
| inactive | COc1cccc2c(NCc3ccccc3)nc(NCc3ccccc3)nc12 |
| inactive | COc1cccc2c(NCc3ccccc3)nc(Nc3nc4ccccc4n3C)nc12 |
| inactive | Cc1ccc(CNc2nc(NCc3ccccc3)c3ccccc3n2)cc1 |
| > 20 µM | COc1cccc2c(NCc3ccccc3)nc(-n3c(=O)oc4ccccc43)nc12 |
| inactive | c1ccc(CNc2nc(N3CCOc4ccccc43)nc3ccsc23)cc1 |
| inactive | COc1cccc2c(NCc3ccccc3)nc(Nc3cccc(Cl)c3)nc12 |
